The results in this text go back to ChEMBL document CHEMBL1212817, “Design and synthesis of C-2 substituted thiazolo and dihydrothiazolo ring-fused 2-pyridones: pilicides with increased antivirulence activity” (J Med Chem, 2010).

The test system of the first experiment is Escherichia coli. Nature of the experiment: Antibacterial activity against Escherichia coli UTI89 assessed as number of wells with agglutination by hemagglutinination assay. The format is functional. The method in brief: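 UTI89 grown with pilicide at 250 μM; culture piliation then scored by hemagglutination titer, expressed as number of wells with agglutination (2ⁿ); value is the average of duplicate runs.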
For `O=C(O)c1c(-c2ccsc2)sc2c(C3CC3)c(Cc3cccc4ccccc34)cc(=O)n12`, the Activity was 3.5.
The same measure, in the same setting: in the case of `O=C(O)c1c(Cc2ccccc2)sc2c(C3CC3)c(Cc3cccc4ccccc34)cc(=O)n12` it was 3; in that of `O=C(O)c1c(-c2ccccc2)sc2c(C3CC3)c(Cc3cccc4ccccc34)cc(=O)n12`, 4.5.
With `Cc1cccc(-c2sc3c(C4CC4)c(Cc4cccc5ccccc45)cc(=O)n3c2C(=O)O)c1`, the Activity was found to be 3.

The target of a further experiment is T1, Chaperone protein PapD (Escherichia coli, UniProt P15319).
T1 sequence (P15319 whole entry): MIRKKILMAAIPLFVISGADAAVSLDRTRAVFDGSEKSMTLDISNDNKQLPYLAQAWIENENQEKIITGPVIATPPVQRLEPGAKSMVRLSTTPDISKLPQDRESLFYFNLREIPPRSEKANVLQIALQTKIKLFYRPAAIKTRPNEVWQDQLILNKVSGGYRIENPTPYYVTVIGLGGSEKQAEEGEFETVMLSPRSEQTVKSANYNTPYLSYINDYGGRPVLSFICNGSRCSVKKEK
As to the kind of experiment: Inhibition of Escherichia coli UTI89 PapD chaperon assessed as inhibition of biofilm formation. In outline:
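Pilus-dependent biofilm assay with whole E. coli UTI89 grown on polyvinylchloride in the presence of pilicide; biofilm amount taken as readout of piliation block. IC50 calculated from 16-32 data points at every concentration.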
On to `O=C(O)c1c(-c2ccc3[nH]ccc3c2)sc2c(C3CC3)c(Cc3cccc4ccccc34)cc(=O)n12`, for which the IC50 entry is given as “Not Active”.
Same read-out and setting: in the case of `COc1ccc(-c2sc3c(C4CC4)c(Cc4cccc5ccccc45)cc(=O)n3c2C(=O)O)cc1` it was “Not Active”; in that of `O=C(c1ccccc1)c1sc2c(C3CC3)c(Cc3cccc4ccccc34)cc(=O)n2c1C(=O)O`, “Not Active”.
